We go through 52 molecules from ChEMBL document CHEMBL2311268, “Targeting the binding function 3 (BF3) site of the androgen receptor through virtual screening. 2. development of 2-((2-phenoxyethyl) thio)-1H-benzimidazole derivatives” (J Med Chem, 2013).

Assay [1] deals with T1, Androgen receptor (Homo sapiens, UniProt P10275).
T1 sequence (P10275 whole entry): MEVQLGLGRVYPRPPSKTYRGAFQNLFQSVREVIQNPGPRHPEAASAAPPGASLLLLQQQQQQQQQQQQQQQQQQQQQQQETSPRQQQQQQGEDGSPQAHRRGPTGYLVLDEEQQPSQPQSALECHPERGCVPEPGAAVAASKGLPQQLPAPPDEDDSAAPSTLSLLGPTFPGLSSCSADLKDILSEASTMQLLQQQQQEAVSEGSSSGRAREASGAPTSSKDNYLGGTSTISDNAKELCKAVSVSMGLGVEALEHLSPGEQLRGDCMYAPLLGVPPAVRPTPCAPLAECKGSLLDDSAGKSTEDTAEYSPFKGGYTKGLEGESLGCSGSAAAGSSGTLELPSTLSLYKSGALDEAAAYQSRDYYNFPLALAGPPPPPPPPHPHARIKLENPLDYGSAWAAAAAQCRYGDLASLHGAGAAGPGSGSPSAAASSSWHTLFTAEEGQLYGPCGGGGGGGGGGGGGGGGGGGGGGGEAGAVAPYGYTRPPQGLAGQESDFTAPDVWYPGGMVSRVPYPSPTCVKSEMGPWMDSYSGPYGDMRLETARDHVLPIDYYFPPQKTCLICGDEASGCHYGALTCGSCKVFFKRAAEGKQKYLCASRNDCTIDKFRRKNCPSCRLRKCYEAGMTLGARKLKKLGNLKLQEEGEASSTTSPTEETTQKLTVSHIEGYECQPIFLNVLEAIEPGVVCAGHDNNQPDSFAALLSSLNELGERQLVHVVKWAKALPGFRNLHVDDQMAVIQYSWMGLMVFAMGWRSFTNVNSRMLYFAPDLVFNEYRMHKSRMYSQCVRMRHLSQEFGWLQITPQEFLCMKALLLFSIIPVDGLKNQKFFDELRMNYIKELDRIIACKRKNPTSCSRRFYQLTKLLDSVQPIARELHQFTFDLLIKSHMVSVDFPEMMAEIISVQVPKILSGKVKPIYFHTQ
Kind of assay: Inhibition of BF3 site of androgen receptor in human LNCAP cells expressing ARR2PB after 3 days by eGFP transcriptional assay. It is filed as cell-based.

The target in assay [2] is T2, Estrogen receptor (Homo sapiens) (UniProt P03372).
T2 sequence (whole entry): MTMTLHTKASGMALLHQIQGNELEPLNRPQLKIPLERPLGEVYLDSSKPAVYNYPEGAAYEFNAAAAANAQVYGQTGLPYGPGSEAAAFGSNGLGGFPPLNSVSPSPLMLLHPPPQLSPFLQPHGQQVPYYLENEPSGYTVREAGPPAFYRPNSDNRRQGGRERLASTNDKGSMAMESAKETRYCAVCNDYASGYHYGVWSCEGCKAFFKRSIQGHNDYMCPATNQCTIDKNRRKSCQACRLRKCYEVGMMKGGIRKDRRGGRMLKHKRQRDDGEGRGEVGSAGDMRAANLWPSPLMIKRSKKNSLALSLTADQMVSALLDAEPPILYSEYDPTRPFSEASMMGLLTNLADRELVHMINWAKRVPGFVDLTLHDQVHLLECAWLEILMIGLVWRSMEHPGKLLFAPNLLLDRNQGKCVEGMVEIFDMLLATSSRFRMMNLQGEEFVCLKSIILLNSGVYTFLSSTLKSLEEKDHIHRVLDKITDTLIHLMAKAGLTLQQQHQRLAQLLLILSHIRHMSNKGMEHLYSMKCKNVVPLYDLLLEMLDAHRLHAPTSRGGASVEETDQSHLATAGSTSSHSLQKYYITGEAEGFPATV
Kind of assay: Inhibition of estrogen receptor alpha in human MCF7 cells at 1 to 10 uM after 3 days by luciferase reporter gene assay. Type of assay: cell-based. A digest of the protocol:
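MCF-7 cells were kept 5 days in phenol-red-free RPMI 1640 with 10% CSS, then seeded. After 24 h they were transfected with a luciferase plasmid driven by a consensus estrogen response element. Next day they were treated with 1 nM E2 plus test compound (10 µM final) in 0.1% EtOH/0.1% DMSO. Cells were lysed 24 h later and luminescence read.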
For orientation: Reporter assays use an easily measured gene product as a stand-in for the process of interest.

Assay [3] has as its system LNCaP. The assay is described as follows: Cytotoxicity against human LNCAP cells assessed as growth inhibition at 6 uM after 4 days. It is filed as functional, cell-based. The method, boiled down: (§1)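 Viability read after a 4-day incubation with compound at 6 µM in LNCaP, enzalutamide-resistant LNCaP-derived and AR-independent PC3 prostate cancer cells; data given as mean ± SEM.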

Assay [4] concerns the target T1, Androgen receptor. Kind of assay: Inhibition of BF3 site of androgen receptor in human LNCAP cells expressing ARR2PB assessed as reduction in PSA level after 3 days. It is filed as cell-based.
Assay [5] has as its system PC-3. Kind of assay: Cytotoxicity against AR independent human PC3 cells assessed as growth inhibition at 6 uM after 4 days. It is filed as functional, cell-based. The method, boiled down: as §1
Assay [6] concerns LNCaP. The assay is described as follows: Cytotoxicity against enzalutamide-resistant human LNCAP cells assessed as growth inhibition at 6 uM after 4 days. Type of assay: functional, cell-based. The method, boiled down: as §1
In assay [7] the target is T1, Androgen receptor. Type of assay: cell-based, LNCaP.

Active and inactive are the calls of the source. The rule behind the calls is not given here.

Take `CCOc1cccc(OCCSc2nc3ccccc3n2CCOc2ccc(C)cc2)c1`: in assay [1], the IC50 came out at 22.8 µM. In assay [1], `NS(=O)(=O)c1ccc(OCCSc2nc3ccccc3[nH]2)cc1` returned an IC50 of 62 µM. In assay [1], `Clc1cccc(OCCSc2nc3ccccc3[nH]2)c1` registered an IC50 of 5 µM. With `c1ccc(NCCSc2nc3ccccc3[nH]2)cc1`, in assay [1], the IC50 is over 200 µM. In assay [1], `Cc1cccc(OCCSc2nc3ccccc3n2CCC(=O)O)c1` returned an IC50 of over 200 µM. In assay [1], `O=C(O)CCn1c(SCCOc2ccccc2)nc2ccccc21` yielded an IC50 of over 200 µM. In turn, `CCN(CC)C(=O)Cn1c(SCCOc2cccc(C)c2)nc2ccccc21` gave an IC50 in assay [1] of over 200 µM.

Molecule `c1ccc(CCCSc2nc3ccccc3[nH]2)cc1` gave an IC50 in assay [1] of 12 µM.

In assay [1], `Cc1ccc(OCCSc2nc3ccccc3n2CC(=O)OC(C)C)cc1C` came in with an IC50 of 30.6 µM. For the molecule `Cc1cccc(C)c1OCCSc1nc2ccccc2[nH]1`, the IC50 is 2.7 µM in assay [1], 1.9 µM in assay [4] and 6.8 µM in assay [7]. Moreover, in assay [2], the inhibition result is “inactive”. Further, the “growth inhibition (GI)” value in assay [3] and in assay [6] was “Active” each time. In addition, in assay [5], the “growth inhibition (GI)” value is “inactive”. Molecule `CCn1c(SCCOc2ccccc2)nc2ccccc21` displayed an IC50 in assay [1] of 12 µM. In assay [1], `Cc1cccc(OCCSc2nc3ccccc3n2CC(=O)N2CCOCC2)c1` gave an IC50 of over 200 µM. In turn, `COC(=O)Cn1c(SCCOc2ccc(C)c(C)c2)nc2ccccc21` had an IC50 in assay [1] of over 200 µM. Consider `c1ccc(OCCCSc2nc3ccccc3[nH]2)cc1`, for which the IC50 in assay [1] was over 200 µM. In assay [1], `COCCn1c(SCCOc2ccc(C)cc2)nc2ccccc21` came in with an IC50 of 12.7 µM. Still for that read-out and setting: for `CCc1cccc(OCCSc2nc3ccccc3n2CCC(=O)O)c1` the value was over 200 µM. The molecule `Clc1ccc(OCCSc2nc3ccccc3[nH]2)cc1` had an IC50 in assay [1] of 4 µM. The molecule `Cc1ccc(OCCSc2nc3ccccc3[nH]2)cc1` returned an IC50 in assay [1] of 7 µM. As to `C=CCn1c(SCCOc2ccccc2)nc2ccccc21`, the IC50 in assay [1] is over 200 µM. For `Cc1cccc(OCCSc2nc3ccccc3[nH]2)c1`, the IC50 in assay [1] was found to be 1.8 µM; in assay [4] it was 3.3 µM; in assay [7], 13 µM. In addition, in assay [2], the inhibition entry is “inactive”. Besides, the “growth inhibition (GI)” value in assay [3] and in assay [6] was “Active” each time. Further, the “growth inhibition (GI)” value in assay [5] is “inactive”. Molecule `Cc1ccc(OCCSc2nc3ccccc3n2CC(=O)O)cc1C` returned an IC50 in assay [1] of over 200 µM. Molecule `Cc1ccc(C)c(OCCSc2nc3ccccc3n2CC(=O)O)c1` registered an IC50 in assay [1] of over 200 µM. `CCOC(=O)Cn1c(SCCOc2cccc(C)c2)nc2ccccc21` gave an IC50 in assay [1] of 14.1 µM. Same read-out and setting: for `CCOC(=O)Cn1c(SCCOc2cccc(CC)c2)nc2ccccc21` the value was 55 µM.

For `CCc1cccc(OCCSc2nc3ccccc3n2CC(=O)O)c1`, in assay [1], the IC50 was over 200 µM. `CCOC(=O)Cn1c(SCCOc2ccc(C)c(C)c2)nc2ccccc21` returned an IC50 in assay [1] of 40.3 µM. With `COCCn1c(SCCOc2cccc(C)c2)nc2ccccc21`, the IC50 in assay [1] was found to be 24.1 µM.

Turning to `CCc1cccc(OCCSc2nc3ccccc3n2CC(=O)OC)c1`, the IC50 in assay [1] was over 200 µM. Regarding `Cc1ccc(OCCSc2nc3ccccc3n2CC(=O)O)cc1`, in assay [1], it took 164 µM to reach half-maximal inhibition (IC50).

`c1ccc(OCCSc2nc3ccccc3o2)cc1` gave an IC50 in assay [1] of over 200 µM.

`Cc1cccc(OCCSc2nc3ccccc3n2CCOc2ccccc2)c1`: the IC50 in assay [1] was over 200 µM. On the same count and under the same terms, to `Cc1ccccc1OCCSc1nc2ccccc2[nH]1` belongs 19 µM; to `c1ccc(OCCSc2cc3ccccc3[nH]2)cc1`, 5.4 µM; to `[O-][S+](CCOc1ccccc1)c1nc2ccccc2[nH]1` (stereo not drawn), over 200 µM.

With `CCOC(=O)Cn1c(SCCOc2cc(C)cc(C)c2)nc2ccccc21`, in assay [1], the IC50 was over 200 µM. As for `NS(=O)(=O)c1cccc2cc(SCCOc3ccccc3)[nH]c12`, the IC50 stood at 1.5 µM in assay [1], 1.6 µM in assay [4] and 6.4 µM in assay [7]. Besides, the inhibition result in assay [2] is “inactive”. Further, the “growth inhibition (GI)” value in assay [3] and in assay [6] was “Active” in each case. The “growth inhibition (GI)” value in assay [5] was “inactive”. In the case of `c1ccc(OCCNc2nc3ccccc3[nH]2)cc1`, the concentration for half-maximal inhibition (IC50) in assay [1] was over 200 µM.

As to `OCCn1c(SCCOc2ccccc2)nc2ccccc21`, the IC50 in assay [1] is over 200 µM. `Cc1ccc(OCCSc2nc3ccccc3n2CC(=O)OC(C)C)cc1` came in with an IC50 in assay [1] of 11.1 µM. Same read-out and setting: to `c1ccc(OCCCc2nc3ccccc3[nH]2)cc1` belongs over 200 µM.

In turn, `CCn1c(SCCOc2cccc(C)c2)nc2ccccc21` yielded an IC50 in assay [1] of 35 µM. `C=CCc1cccc(OCCSc2nc3ccccc3n2CC(=O)OC)c1`: the IC50 in assay [1] was over 200 µM.

For `Cc1cccc(OCCSc2nc3ccccc3n2CC(=O)OC(C)C)c1`, half-maximal inhibition in assay [1] (IC50) was put at 13.7 µM.

Take `c1ccc(CCSc2nc3ccccc3[nH]2)cc1`: half-maximal inhibition in assay [1] (IC50) was put at 7.4 µM. On the same count and under the same terms, for `COC(=O)Cn1c(SCCOc2ccc(C)cc2)nc2ccccc21` the value was 32.9 µM. `Cc1cccc(OCCSc2nc3ccccc3n2CC(=O)O)c1` showed a half-inhibitory concentration (IC50) in assay [1] of over 200 µM.

As for `c1ccc(OCCSc2nc3ccccc3[nH]2)cc1`, the inhibition result in assay [2] is “inactive”. Also, the “growth inhibition (GI)” value in assay [3], in assay [5] and in assay [6] was “inactive” each time. For the molecule `Cc1cc(C)cc(OCCSc2nc3ccccc3n2CC(=O)O)c1`, the IC50 in assay [1] is over 200 µM.

Consider `Cc1ccc(OCCSc2nc3ccccc3n2CCC(=O)O)cc1`, for which the IC50 in assay [1] was over 200 µM.

In assay [1], `Cc1cccc(OCCSc2nc3ccccc3n2C)c1` had an IC50 of 45 µM. Molecule `CC(C)(C)c1cccc(OCCSc2nc3ccccc3n2CC(=O)O)c1` yielded an IC50 in assay [1] of over 200 µM.

The molecule `O=S(=O)(CCOc1ccccc1)c1nc2ccccc2[nH]1` showed an IC50 in assay [1] of over 200 µM.

The term IC50 denotes the concentration needed to halve the response being measured.
